Test results from ChEMBL document CHEMBL1156217, “Antioxidant and antiproliferative activities of hydroxyl-substituted Schiff bases” (Bioorg Med Chem Lett, 2010).
Values belong to the compound of their own block, whether it stands above or below them. Active and inactive are the calls of the source. The calls are words filed in the database; no cut-off is given here.

What was measured:
[1] = Antioxidant activity assessed as galvinoxyl radical scavenging activity in ethyl acetate by UV-visible spectroscopy; type: functional
Procedure, shortened: (§1)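 The rate constant k (M−1 s−1) came from the slope of pseudo-first-order kobs against compound concentration. Some rates were instead taken from second-order kinetics at a 1/1 compound/GO• ratio. Values are mean±SD of three determinations.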

[2] = Antioxidant activity assessed as galvinoxyl radical scavenging activity in methanol by UV-visible spectroscopy; type: functional; procedure, shortened: as §1
[3] = tested on: HepG2; assay: Growth inhibition of human HepG2 cells after 72 hrs by sulforhodamine B assay; type: functional, cell-based; conditions: HepG2, 72 h
[4] = Antioxidant activity assessed as against AAPH-induced oxidative damage of pBR322 plasmid DNA assessed as single strand breakage at 10 uM by gel electrophoresis; type: functional
Procedure, shortened: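 Supercoiled pBR322 plasmid DNA (100 ng) incubated with AAPH and/or test compound in PBS, pH 7.4, at 37 °C for 60 min. Strand breakage was assessed by agarose gel electrophoresis as conversion of the supercoiled form to open-circular (single-strand break) and linear (double-strand break) DNA.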

[5] = Stability in PBS at pH 7.4 by UV-visible spectroscopy; type: physicochemical; conditions: buffer
[6] = Stability in PBS at pH 7.4 by UV-visible spectroscopy in presence of HSA; type: physicochemical; conditions: buffer

Compound: Oc1ccccc1/C=N/c1ccccc1 [2-((PHENYLIMINO)METHYL)PHENOL]
- Activity [1]: 0.01 M⁻¹ s⁻¹
- Activity [2]: 0.04 M⁻¹ s⁻¹
- IC50 [3]: > 300 µM

Compound: Oc1ccc(/N=C/c2ccccc2)cc1 [4-(BENZYLIDENEAMINO)PHENOL]
- Activity [1]: 31.9 M⁻¹ s⁻¹
- Activity [2]: 120 M⁻¹ s⁻¹
- IC50 [3]: 108 µM

Compound: COc1ccc(/N=C/c2ccc(O)cc2)cc1
- Activity [1]: 1.1 M⁻¹ s⁻¹
- Activity [2]: 2.48 M⁻¹ s⁻¹
- IC50 [3]: > 300 µM

Compounds with a lower IC50 [3], results first:

- IC50 [3]: 5.6 µM
- Stability [5]: Unstable
- Stability [6]: Stable
Compound: Oc1ccc(/N=C/c2ccc(O)c(O)c2)cc1
- Activity [1]: 1080 M⁻¹ s⁻¹
- Activity [2]: 14800 M⁻¹ s⁻¹
- Activity [4]: Active

- IC50 [3]: 4.1 µM
Compound: COc1cc([C@@H]2c3cc4c(cc3[C@@H](O[C@@H]3O[C@@H]5CO[C@@H](C)O[C@H]5[C@H](O)[C@H]3O)[C@H]3COC(=O)[C@H]23)OCO4)cc(OC)c1O [ETOPOSIDE]

- IC50 [3]: 79.6 µM
Compound: Oc1ccc(/C=C/c2cc(O)cc(O)c2)cc1 [RESVERATROL]
- Activity [1]: 13.4 M⁻¹ s⁻¹
- Activity [2]: 42 M⁻¹ s⁻¹
- Activity [4]: Active
